Measured values gathered from unrelated publications.
Observed: cell growth or viability

N.N.[Cl][Pt][Cl]  IC50 (REH; ATP luminescence; 72 h): 0.78 µM
CCOc1ccccc1-n1c(CN2CCNCC2)nc2ccc(F)cc2c1=O  IC50 (PANC-1; ATP luminescence; 72 h): 0.04 µM
COc1cnc(OC)n2nc(NS(=O)(=O)c3c(OCC(F)F)cccc3C(F)(F)F)nc12  inhibition (L02; CCK-8; 1.56 µM; 72 h): 0%
CC[C@H](C)[C@@H]([C@@H](CC(=O)N1CCC[C@H]1[C@H](OC)[C@@H](C)C(=O)N[C@H](C)[C@@H](O)c1ccccc1)OC)N(C)C(=O)[C@@H](NC(=O)[C@@H](NC)C(C)C)C(C)C  IC50 (L02; CCK-8): 0.0253 µM
O=C(NCc1ccccc1)c1cn(Cc2ccc(C(F)(F)F)cc2)c2ccc(Oc3ccccc3)cc2c1=O  CC50 (HCC1419; 72 h): > 50 µM
O=C1c2ccccc2-c2c3c(cc4ccnc1c24)OCO3  IC50 (MOLT-3; XTT; 75 h): 7.9 µM
Cc1ncsc1-c1ccc([C@H](C)NC(=O)[C@@H]2C[C@@H](O)CN2C(=O)[C@@H](c2cc(N3CCC(CN4CCC(OC5CC(Oc6cc(N7C8CCC7CN(c7cc(-c9ccccc9O)nnc7N)C8)ccn6)C5)CC4)CC3)no2)C(C)C)cc1 (some centres unmarked)  IC50 (NCI-H1944; ATP luminescence; 7 days): 0.0203 µM
CC[C@@]1(O)C(=O)OCc2c1cc1n(c2=O)Cc2cc3ccccc3nc2-1  IC50 (PANC-1; SRB; 48 h): 0.157 µM
